M5 PAM: potentiates acetylcholine response at human M5 receptor; P08912; CHO-K1 hM5, Fluo-8 calcium, ACh EC20 PAM; 0% = ACh EC20, 100% = ACh EC100; activation, % at 3 µM; actives 0.3% (n = 360,000); AID 624038;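 active = activation above the run cutoff, the mean activation of all test compounds plus 3 SD, cut at about 18% in these data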
Target sequence (P08912 whole entry, looked up): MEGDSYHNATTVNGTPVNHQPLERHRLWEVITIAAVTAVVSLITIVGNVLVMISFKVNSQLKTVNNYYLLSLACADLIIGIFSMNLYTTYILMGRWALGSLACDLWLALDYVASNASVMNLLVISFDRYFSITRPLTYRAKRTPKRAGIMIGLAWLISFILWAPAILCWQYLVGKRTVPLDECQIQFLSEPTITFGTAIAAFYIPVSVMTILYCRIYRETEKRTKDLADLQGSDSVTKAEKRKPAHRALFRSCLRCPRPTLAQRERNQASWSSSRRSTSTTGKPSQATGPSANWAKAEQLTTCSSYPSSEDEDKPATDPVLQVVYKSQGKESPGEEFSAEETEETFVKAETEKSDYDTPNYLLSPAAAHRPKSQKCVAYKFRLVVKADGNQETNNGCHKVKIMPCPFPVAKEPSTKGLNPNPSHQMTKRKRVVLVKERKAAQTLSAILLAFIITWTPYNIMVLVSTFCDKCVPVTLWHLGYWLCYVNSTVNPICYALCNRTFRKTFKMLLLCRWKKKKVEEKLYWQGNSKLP
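system = human M5 receptor in CHO-K1 cells | reagent = EC20 acetylcholine as agonist stimulus | compound dosing = single-point, 3 µM nominal | incubation = Fluo-8 loading 80 min at 37 °C plus 30 min room temperature | detection = Fluo-8 calcium dye fluorescence, kinetic read | benchmarks = low control EC20 acetylcholine (0%), high control EC100 acetylcholine (100%)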
CHRM4 agonist: CHRM4 agonism in calcium assay | P08173 | CHO-K1 hM4/Gqi5, Fluo-8 calcium fluorescence; vehicle 0%, full acetylcholine response 100% | activation, % at 3 µM | actives 0.14% (n = 360,000);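 active = activation above the run mean over all test wells plus 3 SD, cut at about 32% in these data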;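 also: peak over basal fluorescence ratio per well then scaled between controls; 0% = DMSO wells and 100% = acetylcholine at EC100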
M5 antag: antagonists of human muscarinic M5 receptor (CHRM5). P08912. inhibition, % at 3 µM. actives 0.59% (n = 360,000). CHO-hM5 cells, Fluo-8 calcium fluorescence, ACh EC80;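 active = inhibition above a per-plate cutoff, the mean of that plate's test compounds plus 3 SD, cut at about 27% in these data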;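 also: 0% = acetylcholine EC80 with DMSO and 100% = DMSO without agonist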
M5 ag: CHRM5 agonism in calcium assay; P08912; CHO-K1 hM5 cells, Fluo-8 calcium fluorescence; 0% DMSO wells, 100% maximal acetylcholine response; activation, % at 3 µM; actives 0.19% (n = 360,000);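 active = activation above the run's mean over test compounds plus 3 SD, cut at about 23% in these data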;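 also: signal is peak over basal fluorescence ratio across the kinetic read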
CHRM4 PAM: CHRM4 positive allosteric modulation | CHO-K1 hM4/Gqi5, Fluo-8 calcium fluorescence, ACh EC20; 0% = ACh EC20, 100% = maximal ACh | AID 624126 | activation, % at 3 µM | actives 0.4% (n = 360,000);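 active = activation above its plate's cutoff, the mean activation of sample wells plus 3 SD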
CHRM4 antagonist: antagonists of human muscarinic M4 receptor (CHRM4); CHO-hM4 cells, ACh EC80, Fluo-8 calcium fluorescence; inhibition, % at 3 µM; P08173; AID 624125; actives 0.73% (n = 360,000);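 active = inhibition above its plate's cutoff, the mean inhibition of sample wells plus 3 SD, cut at about 27% in these data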;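 also: 0% = acetylcholine EC80 with DMSO and 100% = DMSO without agonist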
The depositor's hits bear a star. An excerpt weighted towards active compounds, which were near 1.8% of everything screened.

SMILES | M5 PAM | CHRM4 agonist | M5 antag | M5 ag | CHRM4 PAM | CHRM4 antagonist
Cc1ccc(S(=O)(=O)Nc2cccc3ncccc23)s1 | -16 | 2 | 26 | -10 | -2 | 28*
Cc1c(-c2ccccc2)[n+](=O)c(-c2ccc(Cl)cc2)c(C)n1[O-] | -11 | 16 | 30* | -2 | 0 | -2
Cc1ccc(C(=O)c2sc3nc4c(cc3c2N)CCC4)cc1 | 5 | 1 | -4 | -1 | 21* | -6
COc1cc(C(=O)Nc2ccc(S(=O)(=O)N3CCCCC3)cc2)ccc1OCC(=O)N1CCOCC1 | 1 | 1 | 9 | 1 | 9 | -8
CN1C(=S)N(c2cccnc2)C(=O)/C1=C\c1ccc(N(C)C)cc1 | -21 | 14 | 31* | 60* | -7 | 11
CCOC(=O)C1=C(COC(=O)/C=C/c2ccc(O)c(OC)c2)NC(=O)NC1C (stereo not given) | -13 | 21 | 9 | 9 | -4 | -1
COc1ccc(NC(=O)Nc2ccc([N+](=O)[O-])cc2)cn1 | -13 | 22 | 34* | 8 | -9 | 0
CCOc1ccc(N/C(=N/c2nc(C)cc(C)n2)NC(=O)CC)cc1 | 0 | 1 | 12 | -2 | -4 | 2
CC(C)NS(=O)(=O)c1ccc(NC(=O)C(C)Oc2ccc(C(=O)c3ccccc3)cc2)cc1 (stereo not given) | -17 | 117* | 47* | 65* | -46 | 71*
O=c1c2c(nc3nc(NCc4ccc(Cl)cc4)[nH]n13)CCC2 | -6 | 0 | -4 | -2 | -9 | 5
O=C(CN1C(=O)c2ccccc2S1(=O)=O)NCc1ccccc1 | 4 | 1 | 4 | -3 | 2 | -3
O=C(NCc1ccccc1)c1ccc(CN2CCC(Cc3ccccc3)CC2)cc1 | -16 | 4 | 23 | -6 | -17 | 19
COc1ccc(-n2nc([N+](=O)[O-])c(=NC3CCN(Cc4ccccc4)CC3)n2O)cc1 | -3 | 0 | 1 | -9 | -18 | 28*
Cc1ccc2c(c1)/C(=N/OS(=O)(=O)c1ccccc1)CCS2 | 4 | 0 | -4 | -1 | 8 | -5
CC(CNC(=O)c1cc(COc2ccc3ncccc3c2)on1)c1ccccc1 (stereo not given) | -18 | 25 | 30* | 6 | -11 | 6
CN(C)c1ccc(/C=C/c2nc3ccccc3c(=O)n2-c2ccc(C(=O)O)cc2)cc1 | -10 | 55* | 10 | 26* | -18 | 16
COc1cccc(CNC(=O)CCC2CCCN(c3cc(C)nc(N4CCCC4)n3)C2)c1 (stereo not given) | 3 | 0 | 7 | -9 | -23 | 28*
Cc1csc(NC(=O)CSc2nnc(Cn3c(=O)sc4ccccc43)n2-c2ccccc2)n1 | -6 | 4 | 6 | 3 | 29* | -5
Cc1cc(C(=O)N2CCC2(C)C(=O)Nc2cc(C(C)(C)C)nn2C)nn1C (stereo not given) | -11 | 1 | 19 | 1 | -4 | 10
CC(C)(C)CC(C)(C)NC(=O)c1ccccc1 | 1 | 1 | 5 | 3 | 2 | -6
CCOc1ccc(N2CC(O)(c3cccs3)[N+]3=C2CCCC3)cc1 (stereo not given) | -33 | 1 | 36* | -17 | -18 | 26
CCOC(=O)c1c(NC(=O)CN2C(=O)NC(C)(c3ccc(OC(F)F)cc3)C2=O)sc(C)c1C (stereo not given) | 4 | 18 | 17 | 15 | 6 | 18
COc1cccc(N2CCN(CC(=O)Nc3ccc(-n4cnnn4)cc3)CC2)c1 | 1 | 1 | 2 | 2 | 6 | 0
CCc1ccc(N/C(SC)=C(/C#N)C(N)=O)cc1 | -4 | -1 | -5 | 2 | 3 | -11
CCN(CC)CCCNc1nc2cc(OC)c(OC)cc2c2nc(-c3cccnc3)nn12 | -6 | 0 | -3 | -4 | -4 | 10
SMILES | M5 PAM | CHRM4 agonist | M5 antag | M5 ag | CHRM4 PAM | CHRM4 antagonist
O=C(N1CCCC1)C12CCC3CC(CC(C3)C1)C2 | 19* | 0 | -6 | -8 | 8 | -14
Cc1ccc(-n2c(C)nnc2SCC(=O)N2CCOCC2)cc1 | 6 | 2 | 9 | -1 | -2 | 7
O=C(c1ccc(-c2ccc(Cl)cc2Cl)o1)N1CCOCC1 | 10 | -1 | -13 | -1 | -11 | -7
COc1ccccc1OCc1ccc(C(=O)N2CCOCC2)o1 | -3 | 1 | 0 | -1 | 3 | -26
O=C(NC1CCSc2ccccc21)c1cccc([N+](=O)[O-])c1 (stereo not given) | 5 | 1 | -10 | -5 | 0 | 8
Cc1ccc(S(=O)(=O)NC(=O)C2(C)CCN2C(=O)C2CCCCC2)nc1 (stereo not given) | 0 | 0 | 3 | 2 | 14 | -5
Cc1cccc(NC(=O)COC(=O)CCc2c[nH]c3ccccc23)c1C | 3 | 2 | -8 | 2 | 22* | -21
Cc1cccc(C)c1-n1c(C)cc(/C=C2\NC(=O)NC2=O)c1C | 0 | 0 | -4 | -2 | 36* | 1
CNC(=O)c1cc(Oc2ccc(NC(=O)Nc3ccc(Cl)c(C(F)(F)F)c3)cc2)ccn1 | -31 | 21 | 30* | 3 | -15 | 32*
COc1ccc(C(CCN2CCCCC2)c2c(OC)cc(OC)c3c(-c4ccccc4)cc(=O)oc23)cc1 (stereo not given) | 3 | 31 | 14 | 7 | 10 | 34*
CC(C)(C)n1nc2c(c1NC(=O)c1ccc(S(=O)(=O)N3CCCCC3)cc1)CS(=O)C2 (stereo not given) | 32* | 0 | 6 | -4 | 1 | -6
COC(=O)c1sc(C(C)(C)C)cc1CS(=O)(=O)c1ccccn1 | 22* | 3 | -18 | 9 | -4 | -15
CC1CCCC(C)N1C(=O)CN1C(=O)C(C)(C)Oc2ccc(C(=O)NC3CCCCC3)cc21 (stereo not given) | 0 | 6 | 3 | 0 | -6 | 2
COc1ccc(N2C(=O)CSC2c2cccc(OC)c2OC)cc1 (stereo not given) | -13 | 1 | 4 | -7 | -10 | 16
O=C(O)c1cccc(N2C(=O)CSC2c2c(F)cccc2Cl)c1 (stereo not given) | 6 | 0 | -1 | 1 | -1 | 6
Cn1cc(CN2CCC(n3nccc3NC(=O)CCOc3ccccc3)CC2)cn1 | -8 | 1 | 29* | -4 | -4 | -10
CCCc1c(-c2ccccc2F)ncn1CCc1ccccc1OC | -19 | 11 | 4 | 0 | -12 | -3
CCC(CO)NCC(O)COCc1ccc2c(c1)OCO2 (stereo not given) | 0 | 1 | -1 | -4 | 20* | -13
CCN(CC)c1nc(C=Cc2ccc(N(C)C)cc2)c2nccnc2n1 | -13 | 29 | 50* | 31* | -10 | 41*
CCC(C)c1ccccc1NC(=O)C(C)OC(=O)CN1C(=O)NC(C)(C)C1=O (stereo not given) | 1 | 1 | 6 | 3 | 26* | -14
